Test results published in ChEMBL document CHEMBL1142666, “Novel [2',5'-bis-O-(tert-butyldimethylsilyl)-beta-D-ribofuranosyl]- 3'-spiro-5''-(4''-amino-1'',2''-oxathiole-2'',2" -dioxide) derivatives with anti-HIV-1 and anti-human-cytomegalovirus activity” (J Med Chem, 2005).

test system: CCRF-CEM; assay: Effective concentration required to inhibit HIV-2 ROD in CEM cell culture; type: functional, cell-based; conditions: Homo sapiens
Method in brief: (§1)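 CEM cells (4 × 10^5/mL) infected at ~100 CCID50/mL and mixed with compound dilutions. Giant cell formation scored microscopically at day 4. EC50 = concentration inhibiting virus-induced cytopathicity by 50%.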

SMILES	EC50 [µM]
Cc1cn([C@@H]2O[C@H](CO[Si](C)(C)C(C)(C)C)[C@@]3(OS(=O)(=O)C=C3NCCC(=O)OCc3ccccc3)[C@H]2O[Si](C)(C)C(C)(C)C)c(=O)n(C)c1=O	> 250
CCNC(=O)NC1=CS(=O)(=O)O[C@@]12[C@@H](CO[Si](C)(C)C(C)(C)C)O[C@@H](n1cc(C)c(=O)n(C)c1=O)[C@@H]2O[Si](C)(C)C(C)(C)C	> 2
Cc1cn([C@@H]2O[C@@H]3COC4(O)CS(=O)(=O)O[C@@]34[C@H]2O[Si](C)(C)C(C)(C)C)c(=O)[nH]c1=O (stereo not given in full)	> 100
Cc1cn([C@@H]2O[C@H](CO[Si](C)(C)C(C)(C)C)[C@@]3(OS(=O)(=O)C=C3N)[C@H]2O[Si](C)(C)C(C)(C)C)c(=O)n(C)c1=O	> 250
Cc1cn([C@@H]2O[C@@H]3COC4(O)CS(=O)(=O)O[C@@]34[C@H]2O)c(=O)[nH]c1=O (stereo not given in full)	> 100
CCOC(=O)NC(=O)NC1=CS(=O)(=O)O[C@@]12[C@@H](CO[Si](C)(C)C(C)(C)C)O[C@@H](n1cc(C)c(=O)n(C)c1=O)[C@@H]2O[Si](C)(C)C(C)(C)C	> 2

test system: MT4; assay: Effective concentration required to inhibit HIV-2 ROD in MT-4 cell culture; type: functional, cell-based; conditions: Homo sapiens
Method in brief: (§2)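 MT-4 cells (3 × 10^5/mL) infected at ~100 CCID50/mL and mixed with compound dilutions. Cytopathicity read by trypan blue exclusion at day 5. EC50 = concentration giving 50% protection against virus-induced loss of viability.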

SMILES	EC50 [µM]
Cc1cn([C@@H]2O[C@H](CO[Si](C)(C)C(C)(C)C)[C@@]3(OS(=O)(=O)C=C3NCCC(=O)OCc3ccccc3)[C@H]2O[Si](C)(C)C(C)(C)C)c(=O)n(C)c1=O	> 250
CCNC(=O)NC1=CS(=O)(=O)O[C@@]12[C@@H](CO[Si](C)(C)C(C)(C)C)O[C@@H](n1cc(C)c(=O)n(C)c1=O)[C@@H]2O[Si](C)(C)C(C)(C)C	> 2
Cc1cn([C@@H]2O[C@@H]3COC4(O)CS(=O)(=O)O[C@@]34[C@H]2O[Si](C)(C)C(C)(C)C)c(=O)[nH]c1=O (stereo not given in full)	> 100
Cc1cn([C@@H]2O[C@H](CO[Si](C)(C)C(C)(C)C)[C@@]3(OS(=O)(=O)C=C3N)[C@H]2O[Si](C)(C)C(C)(C)C)c(=O)n(C)c1=O	> 250
Cc1cn([C@@H]2O[C@@H]3COC4(O)CS(=O)(=O)O[C@@]34[C@H]2O)c(=O)[nH]c1=O (stereo not given in full)	> 100
CCOC(=O)NC(=O)NC1=CS(=O)(=O)O[C@@]12[C@@H](CO[Si](C)(C)C(C)(C)C)O[C@@H](n1cc(C)c(=O)n(C)c1=O)[C@@H]2O[Si](C)(C)C(C)(C)C	> 2

test system: MT4; assay: Cytostatic concentration required to inhibit MT-4 cell proliferation; type: functional; conditions: Homo sapiens
Method in brief: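 Mock-infected MT-4 cells (3 × 10^5/mL) incubated with compound dilutions for 5 days. Viable cells counted by trypan blue exclusion. CC50 = concentration reducing viable MT-4 cell number by 50%.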

SMILES	CC50 [µM]
Cc1cn([C@@H]2O[C@H](CO[Si](C)(C)C(C)(C)C)[C@@]3(OS(=O)(=O)C=C3NCCC(=O)OCc3ccccc3)[C@H]2O[Si](C)(C)C(C)(C)C)c(=O)n(C)c1=O	> 250
Cc1cn([C@@H]2O[C@@H]3COC4(O)CS(=O)(=O)O[C@@]34[C@H]2O[Si](C)(C)C(C)(C)C)c(=O)[nH]c1=O (stereo not given in full)	> 100
Cc1cn([C@@H]2O[C@H](CO[Si](C)(C)C(C)(C)C)[C@@]3(OS(=O)(=O)C=C3N)[C@H]2O[Si](C)(C)C(C)(C)C)c(=O)n(C)c1=O	230
Cc1cn([C@@H]2O[C@@H]3COC4(O)CS(=O)(=O)O[C@@]34[C@H]2O)c(=O)[nH]c1=O (stereo not given in full)	> 100

test system: HEL; assay: Cytostatic concentration required to inhibit HEL cell proliferation; type: functional; conditions: Homo sapiens
Method in brief: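 HEL fibroblasts seeded at 5 × 10^3 cells/well and grown 24 h, then given compound in duplicate. After 3 days at 37 °C in 5% CO2, cell number read on a Coulter counter. CC50 = concentration reducing cell growth by 50%.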

SMILES	CC50 [µM]
Cc1cn([C@@H]2O[C@H](CO[Si](C)(C)C(C)(C)C)[C@@]3(OS(=O)(=O)C=C3NCCC(=O)OCc3ccccc3)[C@H]2O[Si](C)(C)C(C)(C)C)c(=O)n(C)c1=O	> 200
CCNC(=O)NC1=CS(=O)(=O)O[C@@]12[C@@H](CO[Si](C)(C)C(C)(C)C)O[C@@H](n1cc(C)c(=O)n(C)c1=O)[C@@H]2O[Si](C)(C)C(C)(C)C	10
CCOC(=O)NC(=O)NC1=CS(=O)(=O)O[C@@]12[C@@H](CO[Si](C)(C)C(C)(C)C)O[C@@H](n1cc(C)c(=O)n(C)c1=O)[C@@H]2O[Si](C)(C)C(C)(C)C	14

test system: HEL; assay: Effective concentration required to inhibit HCMV AD-169 in HEL Cells; type: functional, cell-based; conditions: Homo sapiens
Method in brief: (§3)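 Confluent HEL cells infected with HCMV at 100 PFU/well. After 1-2 h, residual virus removed and MEM with 2% inactivated FCS added, with compound in duplicate at 5-fold dilution steps. After 7 days at 37 °C in 5% CO2, cells fixed with ethanol and Giemsa-stained; plaques or CPE scored microscopically. IC50 interpolated graphically; mean of two independent experiments.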

SMILES	EC50 [µM]
Cc1cn([C@@H]2O[C@H](CO[Si](C)(C)C(C)(C)C)[C@@]3(OS(=O)(=O)C=C3NCCC(=O)OCc3ccccc3)[C@H]2O[Si](C)(C)C(C)(C)C)c(=O)n(C)c1=O	> 400
CCNC(=O)NC1=CS(=O)(=O)O[C@@]12[C@@H](CO[Si](C)(C)C(C)(C)C)O[C@@H](n1cc(C)c(=O)n(C)c1=O)[C@@H]2O[Si](C)(C)C(C)(C)C	1.8
CCOC(=O)NC(=O)NC1=CS(=O)(=O)O[C@@]12[C@@H](CO[Si](C)(C)C(C)(C)C)O[C@@H](n1cc(C)c(=O)n(C)c1=O)[C@@H]2O[Si](C)(C)C(C)(C)C	2.3

test system: HEL; assay: Effective concentration required to inhibit HCMV Davis in HEL Cells; type: functional, cell-based; conditions: Homo sapiens; method in brief: as §3

SMILES	EC50 [µM]
Cc1cn([C@@H]2O[C@H](CO[Si](C)(C)C(C)(C)C)[C@@]3(OS(=O)(=O)C=C3NCCC(=O)OCc3ccccc3)[C@H]2O[Si](C)(C)C(C)(C)C)c(=O)n(C)c1=O	> 400
CCNC(=O)NC1=CS(=O)(=O)O[C@@]12[C@@H](CO[Si](C)(C)C(C)(C)C)O[C@@H](n1cc(C)c(=O)n(C)c1=O)[C@@H]2O[Si](C)(C)C(C)(C)C	2
CCOC(=O)NC(=O)NC1=CS(=O)(=O)O[C@@]12[C@@H](CO[Si](C)(C)C(C)(C)C)O[C@@H](n1cc(C)c(=O)n(C)c1=O)[C@@H]2O[Si](C)(C)C(C)(C)C	1.8

test system: HEL; assay: Minimal cytotoxic concentration required to cause microscopically visible alteration of cell morphology in HEL Cells; type: functional; conditions: Homo sapiens
Method in brief: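 Uninfected HEL cells exposed to compound. Minimum cytotoxic concentration is the lowest level giving a microscopically detectable change in cell morphology.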

SMILES	MCC [µM]
Cc1cn([C@@H]2O[C@H](CO[Si](C)(C)C(C)(C)C)[C@@]3(OS(=O)(=O)C=C3NCCC(=O)OCc3ccccc3)[C@H]2O[Si](C)(C)C(C)(C)C)c(=O)n(C)c1=O	≥ 400
CCNC(=O)NC1=CS(=O)(=O)O[C@@]12[C@@H](CO[Si](C)(C)C(C)(C)C)O[C@@H](n1cc(C)c(=O)n(C)c1=O)[C@@H]2O[Si](C)(C)C(C)(C)C	≥ 3.2
CCOC(=O)NC(=O)NC1=CS(=O)(=O)O[C@@]12[C@@H](CO[Si](C)(C)C(C)(C)C)O[C@@H](n1cc(C)c(=O)n(C)c1=O)[C@@H]2O[Si](C)(C)C(C)(C)C	16

test system: CCRF-CEM; assay: Effective concentration required to inhibit HIV-1 IIIB in CEM cell culture; type: functional, cell-based; conditions: Homo sapiens; method in brief: as §1

SMILES	EC50 [µM]
Cc1cn([C@@H]2O[C@H](CO[Si](C)(C)C(C)(C)C)[C@@]3(OS(=O)(=O)C=C3NCCC(=O)OCc3ccccc3)[C@H]2O[Si](C)(C)C(C)(C)C)c(=O)n(C)c1=O	> 250
CCNC(=O)NC1=CS(=O)(=O)O[C@@]12[C@@H](CO[Si](C)(C)C(C)(C)C)O[C@@H](n1cc(C)c(=O)n(C)c1=O)[C@@H]2O[Si](C)(C)C(C)(C)C	> 2
Cc1cn([C@@H]2O[C@@H]3COC4(O)CS(=O)(=O)O[C@@]34[C@H]2O[Si](C)(C)C(C)(C)C)c(=O)[nH]c1=O (stereo not given in full)	> 100
Cc1cn([C@@H]2O[C@H](CO[Si](C)(C)C(C)(C)C)[C@@]3(OS(=O)(=O)C=C3N)[C@H]2O[Si](C)(C)C(C)(C)C)c(=O)n(C)c1=O	0.04
Cc1cn([C@@H]2O[C@@H]3COC4(O)CS(=O)(=O)O[C@@]34[C@H]2O)c(=O)[nH]c1=O (stereo not given in full)	> 100
CCOC(=O)NC(=O)NC1=CS(=O)(=O)O[C@@]12[C@@H](CO[Si](C)(C)C(C)(C)C)O[C@@H](n1cc(C)c(=O)n(C)c1=O)[C@@H]2O[Si](C)(C)C(C)(C)C	> 2

test system: CCRF-CEM; assay: Cytostatic concentration required to inhibit CEM cell proliferation; type: functional; conditions: Homo sapiens
Method in brief: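 CEM cells, mock-infected, grown with serial compound dilutions for 4 days. CC50 taken as the concentration that inhibits CEM cell proliferation by 50%.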

SMILES	CC50 [µM]
Cc1cn([C@@H]2O[C@H](CO[Si](C)(C)C(C)(C)C)[C@@]3(OS(=O)(=O)C=C3NCCC(=O)OCc3ccccc3)[C@H]2O[Si](C)(C)C(C)(C)C)c(=O)n(C)c1=O	> 250
CCNC(=O)NC1=CS(=O)(=O)O[C@@]12[C@@H](CO[Si](C)(C)C(C)(C)C)O[C@@H](n1cc(C)c(=O)n(C)c1=O)[C@@H]2O[Si](C)(C)C(C)(C)C	4.26
Cc1cn([C@@H]2O[C@@H]3COC4(O)CS(=O)(=O)O[C@@]34[C@H]2O[Si](C)(C)C(C)(C)C)c(=O)[nH]c1=O (stereo not given in full)	> 100
Cc1cn([C@@H]2O[C@@H]3COC4(O)CS(=O)(=O)O[C@@]34[C@H]2O)c(=O)[nH]c1=O (stereo not given in full)	> 100
CCOC(=O)NC(=O)NC1=CS(=O)(=O)O[C@@]12[C@@H](CO[Si](C)(C)C(C)(C)C)O[C@@H](n1cc(C)c(=O)n(C)c1=O)[C@@H]2O[Si](C)(C)C(C)(C)C	3

test system: MT4; assay: Effective concentration required to inhibit HIV-1 IIIB in MT-4 cell culture; type: functional, cell-based; conditions: Homo sapiens; method in brief: as §2

SMILES	EC50 [µM]
Cc1cn([C@@H]2O[C@H](CO[Si](C)(C)C(C)(C)C)[C@@]3(OS(=O)(=O)C=C3NCCC(=O)OCc3ccccc3)[C@H]2O[Si](C)(C)C(C)(C)C)c(=O)n(C)c1=O	> 250
CCNC(=O)NC1=CS(=O)(=O)O[C@@]12[C@@H](CO[Si](C)(C)C(C)(C)C)O[C@@H](n1cc(C)c(=O)n(C)c1=O)[C@@H]2O[Si](C)(C)C(C)(C)C	> 2
Cc1cn([C@@H]2O[C@@H]3COC4(O)CS(=O)(=O)O[C@@]34[C@H]2O[Si](C)(C)C(C)(C)C)c(=O)[nH]c1=O (stereo not given in full)	> 100
Cc1cn([C@@H]2O[C@H](CO[Si](C)(C)C(C)(C)C)[C@@]3(OS(=O)(=O)C=C3N)[C@H]2O[Si](C)(C)C(C)(C)C)c(=O)n(C)c1=O	0.06
Cc1cn([C@@H]2O[C@@H]3COC4(O)CS(=O)(=O)O[C@@]34[C@H]2O)c(=O)[nH]c1=O (stereo not given in full)	> 100
CCOC(=O)NC(=O)NC1=CS(=O)(=O)O[C@@]12[C@@H](CO[Si](C)(C)C(C)(C)C)O[C@@H](n1cc(C)c(=O)n(C)c1=O)[C@@H]2O[Si](C)(C)C(C)(C)C	> 2
